Experimental data published in ChEMBL document CHEMBL1133351, “Synthesis and evaluation of vitamin D-based cationic lipids for gene delivery in vitro” (2000).

Tests used:
HEK293 = test: Transfection activity of compound was tested in human embryonic kidney (293) cells (Level of luciferase gene expression is expressed as mean of relative light units (RLU) per well); type: functional
In short: (§1)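 Cationic lipid:DOPE (1:1 molar) films hydrated in PBS pH 7.4 (5 mM cationic lipid), bath-sonicated. pCMV-Luc (CMV-driven firefly luciferase) 1 µg in serum-free CHO-S-SFM mixed with 5 nmol lipid in HBSS, 5–10 min RT. Cells 5×10^4/well seeded 24 h prior; 5 h exposure, then FBS; medium replaced at 24 h; lysed 24 h later; luciferase luminescence (10 s), RLU/well, mean of triplicates.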

HeLa = test: Transfection activity of compound was tested in human cervical adenocarcinoma (HeLa) cells (Level of luciferase gene expression is expressed as mean of relative light units (RLU) per well); type: functional; in short: as §1
[1] = Transfection activity of compound was tested in lewis lung carcinoma (3LL) cells (Level of luciferase gene expression is expressed as mean of relative light units (RLU) per well); type: functional, cell-based; settings: Mus musculus; in short: as §1
NIH3T3 = test: Transfection activity of compound was tested in murine embryonic fibroblast (NIH3T3) cells (Level of luciferase gene expression is expressed as mean of relative light units (RLU) per well); type: functional, Mus musculus; in short: as §1

For `C=C1CC[C@H](OC(=O)NCCN(C)C)C/C1=C/C=C1\CCC[C@]2(C)[C@@H]([C@H](C)/C=C/[C@H](C)C(C)C)CC[C@@H]12.Cl`, the RLU/well (HEK293) was 3.9e+06, the RLU/well (HeLa) was 2.6e+06 and the RLU/well [1] was 800000. The RLU/well (NIH3T3) was 270000.

`C=C1CC[C@H](OC(=O)NCCN(C)C)C/C1=C/C=C1\CCC[C@]2(C)[C@@H]([C@H](C)CCCC(C)C)CC[C@@H]12.Cl` showed an RLU/well (HEK293) of 1.1e+06, an RLU/well (HeLa) of 290000 and an RLU/well [1] of 220000. It also gave an RLU/well (NIH3T3) of 120000.

With `C=C1CC[C@H](OC(=O)NCCCCN)C/C1=C/C=C1\CCC[C@]2(C)[C@@H]([C@H](C)CCCC(C)C)CC[C@@H]12.Cl` the RLU/well (HEK293) was 4.7e+07, the RLU/well (HeLa) was 1.7e+06 and the RLU/well [1] was 820000. For the same compound, the RLU/well (NIH3T3) was 7.8e+06.

Compound `C=C1CC[C@H](OC(=O)NCC[N+](C)(C)C)C/C1=C/C=C1\CCC[C@]2(C)[C@@H]([C@H](C)CCCC(C)C)CC[C@@H]12.[I-]` has an RLU/well (HEK293) of 560000, an RLU/well (HeLa) of 18000 and an RLU/well [1] of 5300. For the same compound, the RLU/well (NIH3T3) was 570000.

With `C=C1CC[C@H](OC(=O)NCCN(CCN)CCN)C/C1=C/C=C1\CCC[C@]2(C)[C@@H]([C@H](C)CCCC(C)C)CC[C@@H]12.Cl` the RLU/well (HEK293) was 3.2e+07, the RLU/well (HeLa) was 1.4e+06 and the RLU/well [1] was 150000. For the same compound, the RLU/well (NIH3T3) was 690000.

In the case of `C=C1CC[C@H](OC(=O)NCC[N+](C)(C)C)C/C1=C/C=C1\CCC[C@]2(C)[C@@H]([C@H](C)/C=C/[C@H](C)C(C)C)CC[C@@H]12.[I-]`, the RLU/well (HEK293) is reported as 1.6e+06, the RLU/well (HeLa) is reported as 38000 and the RLU/well [1] is reported as 4000. For the same compound, the RLU/well (NIH3T3) was 180000.

Work on `C=C1CC[C@H](OC(=O)NCCCCN)C/C1=C/C=C1\CCC[C@]2(C)[C@@H]([C@H](C)/C=C/[C@H](C)C(C)C)CC[C@@H]12.Cl` yielded an RLU/well (HEK293) of 6.3e+07, an RLU/well (HeLa) of 930000 and an RLU/well [1] of 610000. The RLU/well (NIH3T3) was 2.1e+06.

Compound `C=C1CC[C@H](OC(=O)NCCN(CCN)CCN)C/C1=C/C=C1\CCC[C@]2(C)[C@@H]([C@H](C)/C=C/[C@H](C)C(C)C)CC[C@@H]12.Cl` has an RLU/well (HEK293) of 4.8e+07, an RLU/well (HeLa) of 540000 and an RLU/well [1] of 590000. The RLU/well (NIH3T3) was 1.9e+06.
